pKd: −log10 of the molar value. Activity calls are given as the source filed them. The calls are words filed in the database; no cut-off is given here.
Tests used:
[1] = organism: Homo sapiens; experiment: Activation of antithrombin in healthy human plasma assessed as inhibition of S-2238 hydrolysis at 148 uM incubated for 5 mins in presence of 1 uM unfractionated heparin; format: cell-free; set-up: scale not given: the % may be the effect or the level left
[2] = Activation of purified human antithrombin-unfractionated heparin interaction assessed as change in antithrombin intrinsic fluorescence by fluorescence spectrophotometry
In short: (§1)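 Antithrombin intrinsic fluorescence emission at 340 nm titrated with UFH (alone or after antithrombin preincubation with 37 μM compound) at room temperature, I = 0.15, 20 mM NaPO4, 100 mM NaCl, 0.1 mM EDTA, 0.1% PEG 8000, pH 7.4. Each point averaged from 100 readings at 1 s intervals; Kd obtained by data fitting.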

[3] = organism: Homo sapiens; experiment: Activation of purified human antithrombin-mediated inhibition of thrombin assessed as second order association rate constant for chromogenic substrate hydrolysis by microplate reader based assay
[4] = organism: Homo sapiens; experiment: Activation of purified human antithrombin-low affinity heparin interaction assessed as antithrombin-mediated inhibition of factor 10a by measuring as second order association rate constant for chromogenic substrate hydrolysis at 1 uM by microplate reader based assay
[5] = Binding affinity to purified human antithrombin at 128 uM by isothermal titration calorimetry
[6] = organism: Homo sapiens; experiment: Activation of antithrombin L99F mutant in type 2 antithrombin deficiency patient plasma assessed as inhibition of S-2238 hydrolysis at 148 uM incubated for 5 mins in presence of mouse Py-4-1 cells (reference value: 33.22 +/- 2.93%); format: cell-free; set-up: scale not given: the % may be the effect or the level left
[7] = organism: Homo sapiens; experiment: Activation of antithrombin L99F mutant in type 2 antithrombin deficiency patient plasma assessed as inhibition of S-2238 hydrolysis at 148 uM incubated for 5 mins in presence of 1 uM unfractionated heparin (reference value: 33.22 +/- 2.93%); format: cell-free; set-up: scale not given: the % may be the effect or the level left
[8] = organism: Homo sapiens; experiment: Activation of citrullinated human antithrombin-mediated inhibition of factor 10a assessed as chromogenic substrate hydrolysis at 14.8 uM in presence of rabbit skeletal muscle […]; set-up: scale not given: the % may be the effect or the level left
In short: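 Plasma-purified antithrombin (1 mg/mL) incubated with rabbit skeletal muscle PAD IV (50:1 molar ratio antithrombin/PAD) ± 14.8 μM compound in 100 mM Tris-HCl, 5 mM CaCl2, pH 7.4, 37 °C, 15 min; stopped with 50 mM EDTA. Residual anti-FXa activity by chromogenic assay with heparin, bovine FXa, S-2765, A405. Two experiments in triplicate, % of antithrombin alone.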

[9] = organism: Homo sapiens; experiment: Activation of purified human antithrombin-mediated inhibition of factor 10a assessed as second order association rate constant for chromogenic substrate hydrolysis by microplate reader based assay
[10] = organism: Homo sapiens; experiment: Activation of purified human antithrombin-high affinity heparin interaction assessed as antithrombin-mediated inhibition of factor 10a by measuring as second order association rate constant for chromogenic substrate hydrolysis at 1 uM by microplate reader based assay
[11] = organism: Homo sapiens; experiment: Induction of conformational changes in purified human antithrombin assessed as induction of transition latent conformation up to 14.8 uM at 37 or 42 degC incubated for 2 days in absence of urea by native PAGE
In short: (§2)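 Antithrombin incubated with compound up to 14.8 μM at 37 or 42 °C for 2 days; latent form and polymers assessed by immunoelectrophoresis on 8% (w/v) nondenaturing PAGE with or without 7 M urea.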

[12] = target: T1, Antithrombin (Homo sapiens) (UniProt Q15950); experiment: Activation of purified human antithrombin-unfractionated heparin assessed as change in antithrombin intrinsic fluorescence at 37 uM by fluorescence spectrophotometry relative to untreated heparin control; in short: as §1
T1 sequence (whole entry): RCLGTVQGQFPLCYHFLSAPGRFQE

[13] = organism: Homo sapiens; experiment: Activation of purified human antithrombin-low affinity heparin interaction assessed as antithrombin-mediated inhibition of thrombin by measuring as second order association rate constant for chromogenic substrate hydrolysis at 1 uM by microplate reader based assay
[14] = organism: Homo sapiens; experiment: Induction of conformational changes in purified human antithrombin assessed as induction of antithrombin polymer formation up to 14.8 uM at 37 or 42 degC incubated for 2 days in presence of urea by native PAGE; in short: as §2
[15] = organism: Homo sapiens; experiment: Activation of purified human antithrombin-high affinity heparin interaction assessed as antithrombin-mediated inhibition of thrombin by measuring as second order association rate constant for chromogenic substrate hydrolysis at 1 uM by microplate reader based assay
[16] = organism: Homo sapiens; experiment: Induction of conformational changes in purified human antithrombin assessed as induction of antithrombin polymer formation up to 14.8 uM at 37 or 42 degC incubated for 2 days in absence of urea by native PAGE; in short: as §2
[17] = organism: Homo sapiens; experiment: Induction of conformational changes in purified human antithrombin assessed as induction of transition latent conformation up to 14.8 uM at 37 or 42 degC incubated for 2 days in presence of urea by native PAGE; in short: as §2
[18] = organism: Homo sapiens; experiment: Activation of antithrombin in healthy human plasma assessed as inhibition of S-2238 hydrolysis at 148 uM incubated for 5 mins in presence of mouse Py-4-1 cells; format: cell-free; set-up: scale not given: the % may be the effect or the level left
[19] = Binding affinity to purified human antithrombin at 64 uM by isothermal titration calorimetry
[20] = Binding affinity to purified human antithrombin at 64 uM in presence of 37 uM d-myo-inositol 3,4,5,6-tetrakisphosphate by isothermal titration calorimetry

Row | Compound | Activity [1] [%] | pKd [2] | K [3] [M⁻¹ s⁻¹] | K [4] [M⁻¹ s⁻¹] | pKd [5] | Activity [6] [%] | Activity [7] [%] | Activity [8] [%] | K [9] [M⁻¹ s⁻¹] | K [10] [M⁻¹ s⁻¹] | Activity [11] | fold change (FC) [12] | K [13] [M⁻¹ s⁻¹] | Activity [14] | K [15] [M⁻¹ s⁻¹] | Activity [16] | Activity [17] | Activity [18] [%] | pKd [19] | pKd [20]
1 | O=P(O)(O)O[C@@H]1[C@@H](OP(=O)(O)O)[C@H](OP(=O)(O)O)[C@@H](O)[C@@H](O)[C@H]1OP(=O)(O)O | 97.3 | 7.35 | 23000 | 87000 | 7.35 | 37.2 | 40 | 30 | 12000 | 2.28e+06 | inactive | 2.3 | 683000 | inactive | 3.28e+06 | inactive | inactive | 101 |  | 
2 | CO[C@H]1O[C@H](COS(=O)(=O)O)[C@@H](O[C@@H]2O[C@@H](C(=O)O)[C@@H](O[C@H]3O[C@H](COS(=O)(=O)O)[C@@H](O[C@@H]4O[C@H](C(=O)O)[C@@H](O[C@H]5O[C@H](COS(=O)(=O)O)[C@@H](O)[C@H](O)[C@H]5NS(=O)(=O)O)[C@H](O)[C@H]4O)[C@H](OS(=O)(=O)O)[C@H]3NS(=O)(=O)O)[C@H](O)[C@H]2OS(=O)(=O)O)[C@H](O)[C@H]1NS(=O)(=O)O [FONDAPARINUX SODIUM] |  |  |  |  |  |  |  |  |  |  |  |  |  |  |  |  |  |  | 6.56 | 7.73

— ChEMBL document CHEMBL2163224, “In silico discovery of a compound with nanomolar affinity to antithrombin causing partial activation and increased heparin affinity” (J Med Chem, 2012)
